Reference: ChEMBL document CHEMBL5252539, “In vitro biological evaluation of new antimycobacterial salicylanilide-tuftsin conjugates” (Eur J Med Chem, 2017)
Values after ≈ are worked out from the molar mass of the structure shown. Active and inactive are the calls of the source. No cut-off for these calls is given here. *1 amine or outer side, *2 acyl side, *3 side chain or, on linkers, in order; H or OH if unused. Where a SMILES comes first, the peptide text is derived from it. [ ]: non-standard residue; d: D form. The star is where a group is joined. X1 = C/C(=N\OCC(=O)[*:2])c1ccc(N[*:1])cc1; Benzoyl(5-Br-2-OH) = O=C(c1cc(Br)ccc1O)*; Decanoyl = CCCCCCCCCC(=O)*

Key:
[1] = test system: Mycobacterium tuberculosis; test: Antimycobacterial activity against Mycobacterium tuberculosis H37Rv ATCC 27294 assessed as reduction in bacterial growth after 28 days by serial dilution method; assay type: functional; conditions: H37Rv ATCC 27294, 672 h, time 28 day
Procedure, shortened: (§1)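 Broth MIC in Sula semisynthetic medium, pH 6.5; 4-week incubation, with 21-day values […] where indicated. Drug-free inoculated bacteria served as growth control. MIC also expressed as drug content (µg/mL) = MIC (µM) × average SAL molar mass × number of SAL per conjugate / 1000.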

[2] = Stability of the compound in DMSO at 4 degree C at 2 mM up to 3 weeks by reverse phase HPLC analysis; assay type: physicochemical; conditions: 504 h, 2000 µM
Procedure, shortened: (§2)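 Stability followed by analytical RP-HPLC and mass spectrometry under assay conditions: in DMSO at 4 °C over 3 weeks, in serum-free RPMI-1640 at 37 °C over 1 week, and in complete RPMI-1640 at 37 °C over 1 day.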

[3] = Stability of the compound in serum free RPMI-1640 medium containing 2% DMSO at 1 mg/ml after 1 week by reverse phase HPLC analysis; conditions: time 1.0 weeks; procedure, shortened: as §2
[4] = Stability of the compound in complete RPMI-1640 medium containing 2% DMSO at 1 mg/ml after 24 hrs by reverse phase HPLC analysis; procedure, shortened: as §2
[5] = Retention time of the compound by RP-HPLC analysis; assay type: physicochemical
Procedure, shortened: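 Analytical RP-HPLC on a C18 column (5 μm, 100 Å, 4.6 × 150 mm). Eluent A 0.1% TFA in water, eluent B 0.1% TFA in acetonitrile-water 80:20. Gradient 0% B for 5 min, to 60% B at 15 min, to 100% B at 25 min. Flow 1 mL/min, detection at 220 nm.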

[6] = test system: Mycobacteroides abscessus; test: Antimycobacterial activity against Mycobacterium abscessus ATCC 19977 assessed as reduction in bacterial growth after 7 days by serial dilution method; assay type: functional; conditions: ATCC 19977, 168 h, time 7 day
Procedure, shortened: (§3)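 MIC determined in Sula semisynthetic medium, pH 6.5, 1 week incubation. Growth inhibition confirmed by plating on Löwenstein-Jensen solid medium and counting CFU. Bacteria inoculated without drug served as growth control.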

[7] = test system: Mycobacterium tuberculosis; test: Antimycobacterial activity against Mycobacterium tuberculosis H37Rv ATCC 27294 assessed as reduction in colony forming unit after 28 days by serial dilution method; assay type: functional, organism-based; conditions: time 28.0 day
Procedure, shortened: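 After the 4-week MIC incubation in Sula semisynthetic medium (pH 6.5), growth inhibition confirmed by plating on Löwenstein-Jensen solid medium and counting colony forming units.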

[8] = test system: Mycobacteroides abscessus; test: Antimycobacterial activity against Mycobacterium abscessus ATCC 19977 assessed as reduction in colony forming unit after 7 days by serial dilution method; assay type: functional, organism-based; conditions: time 7.0 day; procedure, shortened: as §3
MONO-MAC-6 = test: Cytostatic activity against human MONO-MAC-6 cells assessed as reduction in cell viability incubated for 24 hrs by MTT assay; assay type: functional, cell-based; conditions: MONO-MAC-6, 24 h
Procedure, shortened: (§4)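 MTT viability assay after 24 h exposure of MonoMac6 human monocytic cells or HepG2 human hepatocellular carcinoma cells. Top concentration 200 μM. IC50 taken from dose-response curves as the concentration reducing viability to 50% of maximal.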

HepG2 = test: Cytostatic activity against human HepG2 cells assessed as reduction in cell viability incubated for 24 hrs by MTT assay; assay type: functional, cell-based; conditions: HepG2, 24 h; procedure, shortened: as §4
[9] = Selectivity index, ratio of IC50 for cytostatic activity against human MONO-MAC-6 cells to MIC for antimycobacterial activity against Mycobacterium tuberculosis H37Rv ATCC 27294; assay type: toxicity, cell-based; conditions: read-out: Selectivity Index
Procedure, shortened: (§5)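 MTT assay on MonoMac6 or HepG2 cells after 24 h exposure, top concentration 200 µM. SI = IC50 (µM)/MIC (µM) against H37Rv from the 4-week Sula medium assay.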

[10] = Selectivity index, ratio of IC50 for cytostatic activity against human HepG2 cells to MIC for antimycobacterial activity against Mycobacterium tuberculosis H37Rv ATCC 27294; assay type: toxicity, cell-based; conditions: read-out: Selectivity Index; procedure, shortened: as §5
[11] = Cytotoxicity against mouse bone marrow derived macrophages assessed as reduction in cell viability incubated for 48 hrs by MTT assay; assay type: toxicity, cell-based, Macrophage
Procedure, shortened: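 Murine bone marrow-derived macrophages exposed for 48 h, viability by MTT. Highest concentration tested 100 µM. IC50 taken from dose-response curves.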

[12] = Selectivity index, ratio of IC50 for cytotoxicity against mouse bone marrow derived macrophages to MIC for antimycobacterial activity against Mycobacterium tuberculosis H37Rv ATCC 27294; assay type: toxicity; conditions: read-out: Selectivity Index
Procedure, shortened: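 Murine bone marrow-derived macrophages exposed for 48 h, top concentration 100 µM. Viability read by MTT and IC50 taken from dose-response curves. SI = IC50/MIC against H37Rv.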

[13] = Stability in rat liver lysosomal homogenate assessed as drug degradation at 50 uM and measured upto 24 hrs by HPLC-MS analysis; assay type: ADME, subcellular, Lysosome; conditions: tissue homogenate
Procedure, shortened: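 Conjugates incubated in rat liver lysosomal homogenate. Reaction mixtures sampled at 5 min, 1 h, 2 h, 4 h, 8 h and 24 h and analysed by HPLC-MS (chromatograms and mass spectra) to identify intact conjugate, fragments and cleavage sites.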

[14] = test system: Mycobacterium tuberculosis; test: […] antimycobacterial activity against Mycobacterium tuberculosis H37Rv ATCC 27294 infected in human MONO-MAC-6 cells assessed as reduction in colony forming unit at 125 uM for 6 days by colony counting based analysis; assay type: functional, organism-based; conditions: time 6.0 day
Procedure, shortened: (§6)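 MonoMac6 monolayers infected with H37Rv, then treated with compound at 125 or 250 µM for 3 days. Treatment repeated with fresh compound solution for another 3 days. Intracellular bacteria quantified as CFU against untreated infected cells.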

[15] = test system: Mycobacterium tuberculosis; test: […] antimycobacterial activity against Mycobacterium tuberculosis H37Rv ATCC 27294 infected in human MONO-MAC-6 cells assessed as reduction in colony forming unit at 250 uM for 6 days by colony counting based analysis; assay type: functional, organism-based; conditions: time 6.0 day; procedure, shortened: as §6
[16] = Stability of the compound in Sula's semisynthetic medium containing 10% DMSO assessed as free salicylanilide formation at pH 6.5 at 2 mg/ml after 4 weeks at 37 degree C by reverse phase HPLC analysis
Procedure, shortened: (§7)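 Conjugate incubated in Sula semisynthetic medium (pH 6.5) at 37 °C for 4 weeks. Decomposition to free salicylanilide and 2-hydroxyacetyl-tuftsin derivative followed by analytical RP-HPLC and mass spectrometry.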

[17] = Stability of the compound in Sula's semisynthetic medium containing 10% DMSO assessed as 2-hydroxyacetyl-tuftsin derivative formation at pH 6.5 at 2 mg/ml after 4 weeks at 37 degree C by reverse phase HPLC analysis; procedure, shortened: as §7
[18] = test system: Mycobacterium tuberculosis; test: Antimycobacterial activity against Mycobacterium tuberculosis H37Rv ATCC 27294 assessed as reduction in bacterial growth after 21 days by serial dilution method; assay type: functional; conditions: H37Rv ATCC 27294, 504 h, time 21 day; procedure, shortened: as §1

Q: Which results are given for `C/C(=N\OCC(=O)N[C@H](C(=O)N[C@@H](CCCCN)C(=O)N1CCC[C@H]1C(=O)N[C@@H](CCCCN)C(=O)NCC(=O)N[C@H](C(=O)N[C@@H](CCCCN)C(=O)N1CCC[C@H]1C(=O)N[C@@H](CCCCN)C(=O)NCC(=O)N[C@H](C(=O)N[C@@H](CCCCN)C(=O)N1CCC[C@H]1C(=O)N[C@@H](CCCCN)C(=O)NCC(=O)N[C@H](C(=O)N[C@@H](CCCCN)C(=O)N1CCC[C@H]1C(=O)N[C@@H](CCCCN)C(=O)NCC(N)=O)[C@@H](C)O)[C@@H](C)O)[C@@H](C)O)[C@@H](C)O)c1ccc(NC(=O)c2cc(Br)ccc2O)cc1` ({Benzoyl(5-Br-2-OH)}-[X1]TKPKGTKPKGTKPKGTKPKG-NH2)?
A: MIC [1]: 81.5 µM (≈ 200 µg/mL); Stability [2]: Stable; Stability [3]: Stable; Stability [4]: Stable; Retention_time [5]: 14.3 min; MIC [6]: 40.8 µM (≈ 100 µg/mL); Activity [7]: Active; Activity [8]: Active; IC50 (MONO-MAC-6): > 200 µM; IC50 (HepG2): 81.9 µM; selectivity ratio [9]: > 2.5; selectivity ratio [10]: 1; IC50 at 48 h [11]: > 100 µM; selectivity ratio [12]: 1.2; Stability [13]: Unstable; Activity [14]: Active; Activity [15]: Active; Stability [16]: Stable; Stability [17]: Stable

Q: Which results are given for `CCCCCCCCCC(=O)NCCCC[C@H](NC(=O)[C@@H]1CCCN1C(=O)[C@H](CCCCN)NC(=O)[C@@H](NC(=O)CO/N=C(\C)c1ccc(NC(=O)c2cc(Br)ccc2O)cc1)[C@@H](C)O)C(=O)NCC(=O)N[C@H](C(=O)N[C@@H](CCCCN)C(=O)N1CCC[C@H]1C(=O)N[C@@H](CCCCN)C(=O)NCC(=O)N[C@H](C(=O)N[C@@H](CCCCN)C(=O)N1CCC[C@H]1C(=O)N[C@@H](CCCCN)C(=O)NCC(=O)N[C@H](C(=O)N[C@@H](CCCCN)C(=O)N1CCC[C@H]1C(=O)N[C@@H](CCCCN)C(=O)NCC(N)=O)[C@@H](C)O)[C@@H](C)O)[C@@H](C)O` ({Benzoyl(5-Br-2-OH)}-[X1]TKPK(Decanoyl)GTKPKGTKPKGTKPKG-NH2)?
A: Stability [2]: Stable; Stability [3]: Stable; Stability [4]: Stable; Retention_time [5]: 16.4 min; MIC [6]: 76.7 µM (≈ 200 µg/mL); Activity [7]: Active; Activity [8]: Active; IC50 (MONO-MAC-6): 24.9 µM; IC50 (HepG2): 113 µM; selectivity ratio [9]: 0.3; selectivity ratio [10]: 1.5; IC50 at 48 h [11]: 71.9 µM; selectivity ratio [12]: 0.9; Stability [13]: Unstable; Activity [14]: Active; Activity [15]: Active; MIC [18]: 76.7 µM (≈ 200 µg/mL)
